HCT116 bCat-KO = primary screen for growth suppressors in beta-catenin knockout HCT116 cells (colon tumor, human) | AID 818, 2007 | viability, % at 10 µM | hit rate 1.5% among 140,000 | HCT116 beta-catenin knockout viability, CellTiter-Glo, 60 h; stronger effect = lower value;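 active = viability at or under a set limit, the compound median less 4 SD, cut at about 6% in these data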
Lmaj promast = Leishmania major promastigote growth inhibition, primary screen. hit rate 9% among 200,000. inhibition, % at 10 µM. Leishmania major promastigotes, resazurin fluorescence viability. AID 1063, 2008; in the data active = inhibition above about 50%;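 also: promastigotes grown with compound for 44 hours at 28 °C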
PMI activator = activators of human PMI, primary screen, biochemical, fluorescence intensity, near-Km mannose 6-phosphate. purified human PMI, coupled resazurin fluorescence, 20 min; stronger effect = higher value; 1 = vehicle control, 0 substrate-free wells. activation factor at 20 µM. hit rate 0.005% among 190,000. Mannose-6-phosphate isomerase (Homo sapiens), P34949;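 active = activation factor of 2 or more at 20 µM, relative to plate controls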
Target sequence (P34949 whole entry, looked up): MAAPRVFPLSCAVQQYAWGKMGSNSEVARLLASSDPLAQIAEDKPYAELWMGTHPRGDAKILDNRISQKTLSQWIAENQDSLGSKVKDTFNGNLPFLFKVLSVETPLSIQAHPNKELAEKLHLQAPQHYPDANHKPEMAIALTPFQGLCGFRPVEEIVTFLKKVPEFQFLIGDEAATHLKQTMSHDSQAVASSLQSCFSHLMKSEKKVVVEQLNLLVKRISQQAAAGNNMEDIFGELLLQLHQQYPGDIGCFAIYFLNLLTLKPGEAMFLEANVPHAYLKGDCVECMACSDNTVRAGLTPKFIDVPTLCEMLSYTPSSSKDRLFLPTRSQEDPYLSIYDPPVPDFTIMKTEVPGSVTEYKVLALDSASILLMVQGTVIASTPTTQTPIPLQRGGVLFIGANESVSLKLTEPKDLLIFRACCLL
PMI act hi M6P = human PMI activators, high substrate, primary screen, biochemical, fluorescence intensity, near-saturating mannose 6-phosphate; coupled PMI enzyme assay, resazurin fluorescence, 20 min; stronger effect = higher value; 1 = untreated enzyme, 0 = substrate-free blank; hit rate 0.34% among 190,000; AID 1216, 2008; Mannose-6-phosphate isomerase (Homo sapiens), P34949; activation factor at 20 µM;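 active = activation factor of 2 or more at 20 µM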
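Test system: human phosphomannose isomerase with PGI, G6PDH, diaphorase coupling enzymes; amount: 15 ng/mL PMI; incubation: enzyme reaction with compound 20 min at room temperature; technique: resorufin fluorescence (Ex 544/Em 590 nm) from resazurin via diaphorase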
HCT116 PTEN-null = growth suppression of PTEN-null HCT116, primary screen, cell-based, CellTiter-Glo; AID 827, 2007; hit rate 1.2% among 140,000; HCT116 PTEN-null viability, 60 h; stronger effect = lower value; viability, % at 10 µM;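 active = viability at or below a set limit, 4 SD under the median of all tested compounds, cut at about 3.7% in these data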;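 also: PTEN knockout HCT116 line with beta catenin targeted HCT116 as companion control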
Numbers stand for hits; – = inactive; · = not tested or not shown. A selection: hits, their analogues and other compounds. The true share with any hit is near 9.6%.

SMILES	HCT116 bCat-KO	Lmaj promast	PMI activator	PMI act hi M6P	HCT116 PTEN-null
CCCC(=O)Nc1ccc(Cl)c(NC(=S)NC(=O)C(C)C)c1	·	100	–	–	·
CN(C)S(=O)(=O)N1CCc2ccccc21	–	–	–	–	–
CCN(CC)S(=O)(=O)c1cc(C(=O)NC2CCCCC2)ccc1C	–	–	–	–	–
CCOC(=O)CSc1ncc(-c2ccc([N+](=O)[O-])cc2)[nH]1	–	–	–	–	–
N#CC1=C(N)N(c2ccccc2)C(c2cccc([N+](=O)[O-])c2)C1(C#N)C#N (stereo not drawn)	–	54	–	–	–
O=C(O)COC(=O)C1C(c2ccccc2)C(C(=O)O)C1c1ccccc1 (stereo not drawn)	·	–	–	–	·
CCC(CO)NCc1ccc(Br)cc1 (stereo not drawn)	·	–	–	–	·
CC(C)Oc1ccc(C(CC(=O)NCc2ccco2)c2ccccc2)cc1 (stereo not drawn)	–	67	–	–	–
CC(=O)[C@@H]1[C@@H](C(=O)c2ccccc2)[C@]2(C(=O)Nc3ccccc32)[C@H]2C=Cc3cc(F)ccc3N12	–	–	–	–	–
CC(=O)c1cccc(NC(=O)c2oc(C)nc2C)c1	–	72	–	–	–
O=C1Nc2ccccc2C12OCC1(CO2)COC2(OC1)C(=O)Nc1ccccc12 (stereo not drawn)	–	91	–	–	–
COc1ccccc1CNC(=O)COC(=O)/C=C/c1cccs1	–	51	–	–	–
COc1cc2nc(NCC3CCCO3)n3nc(-c4cccnc4)nc3c2cc1OC (stereo not drawn)	–	–	–	–	–
O=S(=O)(NCC(c1cccnc1)N1CCN(c2ccc(F)cc2)CC1)c1ccccc1 (stereo not drawn)	·	92	·	·	·
CC(C)(CNS(=O)(=O)c1ccc(Cl)cc1)N1CCCCC1	–	81.3	–	–	–
Cn1cc([N+](=O)[O-])c(C(=O)Nc2cc(Oc3ccccc3)cc([N+](=O)[O-])c2)n1	1.6	–	–	–	1.7
N/C(COc1ncn(-c2ccccc2)n1)=N\S(=O)(=O)c1ccc(Cl)cc1Cl	·	–	–	–	·
COc1ccc(O)c(/C=N/NC(=O)c2ccc(CSc3nc(C)cc(C)n3)cc2)c1	–	99	–	–	–
O=C(O)c1ccc(CNCc2c(Cl)cccc2Cl)cc1	–	–	–	–	–
O=C(CC1S/C(=N/N=C/c2cccs2)NC1=O)Nc1ccc(Cl)cc1 (stereo not drawn)	–	99	–	–	–
COCCNC(=O)CN(c1cc(Cl)ccc1OC)S(C)(=O)=O	–	–	–	–	–
N/C(=N\N=C\c1cccs1)SC1CC(=O)N(c2ccc(Br)cc2)C1=O (stereo not drawn)	·	100	–	–	·
O=C(CC1(O)C(=O)Nc2ccc(Br)cc21)c1ccc2c(c1)OCO2 (stereo not drawn)	–	–	–	–	–
CCOC(=O)N1CCN(CC(O)COc2ccccc2C(C)C)CC1 (stereo not drawn)	–	70	–	–	–
O=C(/C=C/c1cccs1)Nc1ccc(N2CCOCC2)c(S(=O)(=O)Nc2ccccc2Cl)c1	–	99	–	–	–
SMILES	HCT116 bCat-KO	Lmaj promast	PMI activator	PMI act hi M6P	HCT116 PTEN-null
CCc1ccc(Nc2cnn(-c3nc4ccccc4s3)c(=O)c2Cl)cc1	–	65.3	–	–	–
CCOC(=O)N1CCN(C(=O)COc2cccc3c2CCN(Cc2ccc(F)cc2)C3=O)CC1	–	–	–	–	–
Cc1cc(C)cc(NC(=O)C(=O)NCCCN2CCOCC2)c1	·	–	–	–	·
CCOC(=O)c1ccc(NC(=O)CN2C(=O)CNC2=O)cc1	–	96	–	–	–
O=C(CCN1C(=O)c2ccccc2C1=O)N(CCO)Cc1ccccc1	–	–	–	–	–
c1ccc2oc(SCc3cn4ccccc4n3)nc2c1	–	–	–	–	–
CC(C)COP(=O)(OCC(C)C)C(Nc1ccccc1)c1ccc(F)cc1 (stereo not drawn)	–	93	–	–	–
CC(NCc1ccncc1)C12CC3CC(CC(C3)C1)C2 (stereo not drawn)	·	69	–	–	·
CC(C)(C)Nc1nc(Cl)nc(NC(C)(C)C)n1	–	–	–	–	–
NNC(=O)/C=C/c1ccc(Cl)cc1Cl	·	–	–	–	·
CCC(=O)N1CCc2cc(S(=O)(=O)NC(CC(C)C)C(=O)N3CCc4ccccc43)ccc21 (stereo not drawn)	–	100.1	–	–	–
COc1cc(OC)c(C(=O)CCC(=O)O)cc1OC	–	71	–	–	–
COc1ccc(OCC(O)CN2CCN(c3ncccn3)CC2)cc1 (stereo not drawn)	–	–	–	–	–
O=[N+]([O-])c1cccc2c(N3CCCC3)ccnc12	·	88.0	–	–	·
